High-throughput results from PubChem.
The list is not random: actives were taken first. Their share in the collection is about 3.7%.
KCNK3 block: human KCNK3 channel inhibition, primary screen. O14649. CHO-KCNK3 thallium flux, FluxOR fluorescence; hits give low values. B-score at 10 µM. actives 0.84% (n = 340,000). AID 602410;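 active = B-score under library mean minus 4 SD, starting fluorescence ratio at most library mean plus 5 SD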;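 note: more negative B-score means stronger inhibition of thallium flux through KCNK3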
KCNK9 inh-1: human KCNK9 channel inhibition. B-score at 10 µM. actives 1.2% (n = 310,000). Q9NPC2. AID 488922. HEK293 KCNK9, FluxOR thallium flux fluorescence; hits give low values;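 active = ratio B-score over 3 SD below the library mean, with starting fluorescence within 5 SD of its mean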;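 note: negative B-score means less thallium flux so channel inhibition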
Target sequence (Q9NPC2 whole entry, looked up): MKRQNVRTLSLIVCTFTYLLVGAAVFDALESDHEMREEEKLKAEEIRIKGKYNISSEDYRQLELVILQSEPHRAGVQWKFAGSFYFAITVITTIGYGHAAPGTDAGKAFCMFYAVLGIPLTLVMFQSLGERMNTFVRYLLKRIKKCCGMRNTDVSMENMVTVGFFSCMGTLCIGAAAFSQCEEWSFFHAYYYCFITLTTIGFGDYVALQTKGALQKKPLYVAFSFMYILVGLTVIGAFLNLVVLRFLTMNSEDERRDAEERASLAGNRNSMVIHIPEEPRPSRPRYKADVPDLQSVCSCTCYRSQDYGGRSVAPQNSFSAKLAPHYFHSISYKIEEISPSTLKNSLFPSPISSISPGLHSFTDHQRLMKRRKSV
Kir21 inh: inhibitors of mouse Kir2.1 inward-rectifier potassium channel | P35561 | HEK293-Kir2.1, FluxOR thallium flux fluorescence; hits give low values | B-score at 10 µM | actives 0.85% (n = 310,000);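 active = fluorescence ratio B-score at or below minus 3 SD of library scores, with starting-brightness B-score within 2 SD, cut at about -4.2 in these data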;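 note: channel flux triggered by added potassium and thallium sulfate stimulus; B-score of peak minus minimum fluorescence over baseline after thallium stimulus; more negative B-score means stronger Kir2.1 block with less thallium influx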
hERG protect: shields human hERG channel from block by proarrhythmic agents | Q12809 | CHO-hERG, FluxOR thallium flux, dofetilide IC70 present | activation (rescue from dofetilide block), less the hit threshold, % at 10 µM | actives 0.51% (n = 310,000) | AID 1511;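 active = activation above the mean of controls blocked by dofetilide plus 5 SD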;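 note: thallium influx through hERG after potassium depolarization seen as dye fluorescence rise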
KCNQ1 act: potentiates or activates the human KCNQ1 potassium channel. B-score at 10 µM. AID 2648. actives 0.35% (n = 310,000). CHO-K1 KCNQ1, thallium flux FluxOR fluorescence; hits give high values;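 active = fluorescence ratio B-score, a plate-corrected score, at least three library SD, with initial intensity B-score within 5 SD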
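System: CHO-K1 cells stably expressing KCNQ1 / Medium: assay buffer for compound exposure, DMSO matched across wells / Reagent: thallium- and potassium-containing depolarizing buffer / Compound: one concentration, matched DMSO / Incubation: 20 min compound pretreatment at room temperature / Measured by: kinetic FluxOR fluorescence, 10 s baseline plus 110 s post-stimulus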
KCNQ1 inh: blocks the human KCNQ1 potassium channel | actives 1.3% (n = 310,000) | P51787 | B-score at 10 µM | AID 2642 | CHO-K1 KCNQ1, FluxOR thallium flux fluorescence; hits give high values;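 active = compounds whose thallium flux B-score, printed positive for inhibition, exceeds three library SD while starting fluorescence stays within three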;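 note: channel opened by potassium depolarization with thallium stimulus after 20 min compound exposure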
hERG inh: counter-screen for Kir2.1 inhibitors: effect on human hERG. hERG-expressing cells, thallium flux. actives 20% (n = 320). inhibition, % at 10 µM. shares compounds with Kir21 inh;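 note: host cells are CHO cells stably expressing hERG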
KCNK9 inh-2: selectivity of Kir2.1 inhibitors: effect on human KCNK9; shares compounds with Kir21 inh; KCNK9-expressing cells, ion flux inhibition; inhibition, % at 10 µM; actives 5% (n = 320); AID 2329
Kir21 ephys inh: blocks mouse Kir2.1 current in automated electrophysiology | shares compounds with Kir21 inh | Kir2.1 cells, automated patch-clamp current inhibition | inhibition, % at 25 µM | actives 71% (n = 320)
* = called active by the depositor; i = inactive; / = no result shown. Unless noted, the rule behind the calls is not given here.

SMILES	KCNK3 block	KCNK9 inh-1	Kir21 inh	hERG protect	KCNQ1 act	KCNQ1 inh	hERG inh	KCNK9 inh-2	Kir21 ephys inh
CCN(CCNCC(O)COc1ccccc1C(C)C)c1cccc(C)c1 (configuration not stated)	i	i	-6.37*	-21.4	i	i	61.0%*	i	i
Cc1cc(C)nc(SCCCNCc2ccc(Br)cc2)n1	i	i	-7.1*	-12.7	i	i	i	i	44.5%*
Cc1ccc(C)c(S(=O)(=O)N2CCN(C(=O)Cn3c(=O)cnc4ccccc43)CC2)c1	i	i	0.9	-9.8	i	i	/	/	/
O=C(N/N=C/c1ccc(OC(=O)c2ccco2)cc1)c1ccc[n+]([O-])c1	i	i	1.11	-6.7	i	i	/	/	/
COCCN(Cc1ccco1)C(=O)C1CCCN(c2ncnc3c2nc2n3CCCCC2)C1 (configuration not stated)	i	i	0.09	-10.6	i	i	/	/	/
COc1cc(CNCc2ccccn2)ccc1OCc1ccc(Cl)cc1Cl	i	i	-5.96*	-22.2	i	i	65.0%*	i	33.8%*
COc1ccccc1/C=C/C(=O)OCC(=O)NCc1ccc2c(c1)OCO2	i	/	/	/	/	/	/	/	/
OC1CCCN(Cc2ccc3ccc4cccc5ccc2c3c45)C1 (configuration not stated)	i	i	-5.79*	-3.9	i	i	48.0%*	i	i
Oc1ccc(Nc2nc(N3CCCC3)c3ccccc3n2)cc1	i	i	-7.51*	-13.0	i	i	64.0%*	i	i
CN1CCc2c(n(CC(O)CNCc3ccccc3)c3ccccc23)C1=O (configuration not stated)	i	i	-6.02*	-7.6	i	i	i	31.0%*	i
Cc1cc(Cl)ccc1OC(C)C(=O)NC(C)C1CCCO1 (configuration not stated)	i	i	-8.48*	-10.1	i	i	i	i	9.2%*
Cc1cc(C)c(O)c(-c2cc(C(=O)Nc3c(C)n(C)n(-c4ccccc4)c3=O)[nH]n2)c1	i	i	1.14	-14.4	i	i	/	/	/
CC(OC(=O)c1cc(Br)ccc1O)C(=O)Nc1ccc(S(=O)(=O)N2CCCC2)cc1 (configuration not stated)	i	i	1.22	-5.2	i	i	/	/	/
CCNCc1cc(Cl)c(OCc2ccccc2)c(OCC)c1	i	i	-7.03*	-8.6	i	i	i	i	47.0%*
CCOC(=O)C(=CNc1ccc(NC2=NCC(C)(C)S2)cc1)C(=O)OCC	i	i	-7.04*	-9.8	i	i	i	i	22.1%*
CN(C)CC1CCCCC1C1(O)c2ccccc2CSc2sccc21 (configuration not stated)	i	i	-5.71*	-2.8	i	i	i	i	i
Cc1ccc(COn2c(-c3ccc(Cl)cc3)nc3ccc([N+](=O)[O-])cc32)cc1	i	i	0.21	-6.5	i	i	/	/	/
COC(=O)c1ccc(N2CCCCC2)c(NS(=O)(=O)c2ccc(C)cc2)c1	i	i	-2.2	-5.8	i	i	/	/	/
CC1(C)CN(c2ccsc2C(=O)O)C1=O	i	i	0.62	-7.7	i	i	/	/	/
COc1ccc(CC(NC(C)=O)C(=O)NC2CCN(S(=O)(=O)c3ccc(NC(C)=O)cc3)CC2)c(OC)c1 (configuration not stated)	i	i	-1.08	-4.7	i	i	/	/	/
CCC(=O)OCc1c(C(F)(F)F)nn(C)c1Sc1ccc(F)cc1	i	i	-8.42*	-20.4	i	i	i	i	30.9%*
O=C(Nc1ccc(Cl)cc1)Nc1cc([N+](=O)[O-])ccc1F	i	i	-0.61	-10.4	i	i	/	/	/
O=C(Oc1cccc(OC(=O)c2ccco2)c1)c1ccco1	i	i	-5.72*	-6.6	i	i	i	i	i
CN(C)C(=O)c1ccccc1Sc1cc(Cl)ccc1Cl	i	i	-6.66*	-12.7	i	i	i	i	19.8%*
